Test [1] concerns the target T1, human KOR (CHO-KOR) (Homo sapiens, UniProt P41145). The test is described as follows: [3H]-diprenorphine competitive displacement binding, CHO-KOR membranes. In short, it runs like this:
(§1)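 Membranes came from C6 glioma cells stably expressing rat MOR or DOR, or CHO cells stably expressing human KOR. Membranes (20 μg protein) in 50 mM Tris-HCl pH 7.4 were incubated with 0.2 nM [³H]-diprenorphine and varying test compound concentrations for 1 h at room temperature, then filtered on GF/C. Nonspecific binding was defined with 10 μM naloxone. Ki came from logistic nonlinear regression; at least three assays in duplicate.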

Test [2] deals with T2, rat MOR (C6-MOR) (Rattus norvegicus, UniProt P33535). As to the kind of experiment: [3H]-diprenorphine competitive displacement binding, C6-MOR membranes. An outline of the steps: as §1
Test [3] addresses T3, rat DOR (C6-DOR) (Rattus norvegicus, UniProt P33533). The test is described as follows: [3H]-diprenorphine competitive displacement binding, C6-DOR membranes. An outline of the steps: as §1
Test [4] deals with T2, rat MOR (C6-MOR). As to the kind of experiment: Stimulation of [35S]-GTPγS binding, C6-MOR membranes. Format: biochemical. The conditions noted are these: for Emax: read-out: % stimulation MOR; for % stimulation MOR: percent maximal stimulation relative to DAMGO at 10 μM. An outline of the steps:
(§2)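 Rat MOR or DOR (C6) and human KOR (CHO) membranes (10–20 μg protein) were incubated 1 h at 25 °C in 50 mM Tris-HCl, 100 mM NaCl, 5 mM MgCl₂, pH 7.4, with 0.1 nM [³⁵S]-GTPγS, 30 μM GDP and varying test compound concentrations, then filtered on GF/C. % stimulation was taken relative to 10 μM DAMGO (MOR), DPDPE (DOR) or U69,593 (KOR). EC50 came from nonlinear regression; at least three assays in duplicate.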
For orientation: GTPγS resists hydrolysis and so accumulates on activated G proteins.

Test [5] has as its target T1, human KOR (CHO-KOR). As to the kind of experiment: Stimulation of [35S]-GTPγS binding, CHO-KOR membranes. Conditions: for EC50 KOR: [35S]-GTPγS binding, mean (SEM); for EC50 KOR / % stimulation KOR: dns: does not stimulate; for % stimulation KOR: percent maximal stimulation relative to U69,593 at 10 μM. Format: biochemical. An outline of the steps: as §2
Test [6] has as its target T3, rat DOR (C6-DOR). As to the kind of experiment: Stimulation of [35S]-GTPγS binding, C6-DOR membranes. Format: biochemical. Conditions: for % stimulation DOR: percent maximal stimulation relative to DPDPE at 10 μM; for % stimulation DOR / EC50 DOR: dns: does not stimulate; for EC50 DOR: [35S]-GTPγS binding, mean (SEM). In short, it runs like this: as §2
Setting [7] is: displacement of [3H]-diprenorphine, mean (SEM), n = 3.

“And” between values parts separate entries of the source, which are not always exact repeats. Identical values can stand only once. “Also recorded” adds a separate entry of the source.

In general, Ki refers to a dissociation constant, usually derived from enzyme kinetics or from competition with a known ligand. Lower therefore signals tighter binding. Broadly, the EC50 is the concentration needed to bring the measured effect to its halfway point. High values mean weaker potency, low ones greater potency. On to `COc1ccccc1Cc1ccc2c(c1)[C@H](NC(=O)[C@@H](N)Cc1c(C)cc(O)cc1C)CCN2` [Compound 4a], for which the inhibitory constant (Ki) was determined as 54 nM at human KOR (CHO-KOR) [1], 0.34 nM on rat MOR (C6-MOR) [2] and 6.5 nM on rat DOR (C6-DOR) [3]. For the same compound, the EC50 on rat MOR (C6-MOR) [4] was found to be 8.9 nM; at human KOR (CHO-KOR) [5], 1000 nM; at rat DOR (C6-DOR) [6], 130 nM. Further, at rat MOR (C6-MOR) [4], the Emax is 91%. At rat DOR (C6-DOR) [6], the “% stimulation DOR” value was 16 (2.2) %.
In turn, `Cc1cc(O)cc(C)c1C[C@H](N)C(=O)N[C@@H]1CCNc2ccc(CC3Cc4ccc(O)cc4C3)cc21` (stereo partly drawn) [Compound 8d] came in with an inhibition constant (Ki) on human KOR (CHO-KOR) [1] of 41 nM. The compound also had a Ki on rat MOR (C6-MOR) [2] of 0.82 nM. At rat DOR (C6-DOR) [3], this compound returned a Ki of 15 nM. The compound further displayed an EC50 on rat MOR (C6-MOR) [4] of 7 nM. Besides, the “% stimulation MOR” value on rat MOR (C6-MOR) [4] (dns: does not stimulate) is given as 16 (2.4) %. Also, at human KOR (CHO-KOR) [5], the “EC50 KOR” value is reported as “dns”; the “% stimulation KOR” value was “low affinity KOR antagonists and dns”. Besides, at rat DOR (C6-DOR) [6], the “EC50 DOR” value is on record as “dns” and the “% stimulation DOR” value is given as “dns”.
Regarding `Cc1cc(O)cc(C)c1C[C@H](N)C(=O)N[C@@H]1CCNc2ccc(Cc3ccccc3O)cc21` [Compound 4d], the inhibitory constant (Ki) at human KOR (CHO-KOR) [1] was found to be 5.7 nM; at rat MOR (C6-MOR) [2], 0.26 nM; at rat DOR (C6-DOR) [3], 5.6 nM. In addition, the EC50 at rat MOR (C6-MOR) [4] is 9.8 nM; on human KOR (CHO-KOR) [5], 270 nM; on rat DOR (C6-DOR) [6], 1500 nM. Besides, on rat MOR (C6-MOR) [4], the Emax was 89%. The “% stimulation KOR” value at human KOR (CHO-KOR) [5] was 67% and 67 (3.5) %.
On human KOR (CHO-KOR) [1], `Cc1cc(O)cc(C)c1C[C@H](N)C(=O)N[C@@H]1CCNc2ccc(CC3Cc4cccc(O)c4C3)cc21` (stereo partly drawn) [Compound 8c] displayed a Ki of 0.77 nM. In addition, the “Binding, Ki KOR” value at human KOR (CHO-KOR) [1] (setting [7]) is given as “subnanomolar binding affinity”. The “Binding, Ki MOR” value at rat MOR (C6-MOR) [2] (setting [7]) is “subnanomolar binding affinity”. Besides, the “% stimulation MOR” value at rat MOR (C6-MOR) [4] (dns: does not stimulate) is reported as 66 (3.3) %. At human KOR (CHO-KOR) [5], it took 25 nM to reach a half-maximal effect (EC50); the “% stimulation KOR” value is 92% and 92 (3.6) %. Besides, at rat DOR (C6-DOR) [6], the “EC50 DOR” value was “dns^d” and the “% stimulation DOR” value is on record as “no stimulation at DOR; also recorded: dns^d”.
Take `COc1ccc(Cc2ccc3c(c2)[C@H](NC(=O)[C@@H](N)Cc2c(C)cc(O)cc2C)CCN3)cc1` [Compound 4c]: the Ki on human KOR (CHO-KOR) [1] was found to be 100 nM. Moreover, the affinity on rat MOR (C6-MOR) [2], expressed as Ki, was 0.29 nM. The compound further displayed a Ki at rat DOR (C6-DOR) [3] of 15 nM. Besides, on rat MOR (C6-MOR) [4], a half-maximal effect (EC50) was put at 9.3 nM. Also, the “% stimulation MOR” value at rat MOR (C6-MOR) [4] (dns: does not stimulate) is reported as 55 (3.4) %. Further, at human KOR (CHO-KOR) [5], the “EC50 KOR” value is reported as “dns^d” and the “% stimulation KOR” value is listed as “displayed no agonist effect; also recorded: eliminating stimulation; also recorded: dns^d”. Also, at rat DOR (C6-DOR) [6], the “EC50 DOR” value is given as “dns^d” and the “% stimulation DOR” value is listed as “did not stimulate GTPγS binding; also recorded: eliminating stimulation; also recorded: dns^d”.
For the compound `Cc1cc(O)cc(C)c1C[C@H](N)C(=O)N[C@@H]1CCNc2ccc(Cc3cccc(O)c3)cc21` [Compound 4e], the Ki was 16 nM on human KOR (CHO-KOR) [1], 0.19 nM at rat MOR (C6-MOR) [2] and 1.4 nM on rat DOR (C6-DOR) [3]. Besides, the EC50 was 4.8 nM at rat MOR (C6-MOR) [4], 230 nM on human KOR (CHO-KOR) [5] and 140 nM on rat DOR (C6-DOR) [6]. On rat MOR (C6-MOR) [4], the Emax turned out to be 96%. Besides, the “% stimulation DOR” value at rat DOR (C6-DOR) [6] was 67% and 67 (1.6) %.
In turn, `COc1ccc2c(c1)CC(Cc1ccc3c(c1)[C@H](NC(=O)[C@@H](N)Cc1c(C)cc(O)cc1C)CCN3)C2` (stereo partly drawn) [Compound 8b] yielded a Ki at human KOR (CHO-KOR) [1] of 33 nM. The compound further gave an inhibitory constant (Ki) at rat MOR (C6-MOR) [2] of 0.08 nM. Also, a half-maximal effect at rat MOR (C6-MOR) [4] (EC50) was put at 7.9 nM. Further, the “% stimulation MOR” value on rat MOR (C6-MOR) [4] (dns: does not stimulate) is recorded as 22 (3.7) %. Further, at human KOR (CHO-KOR) [5], the “EC50 KOR” value is listed as “dns”; the “% stimulation KOR” value is “low affinity KOR antagonists and dns”. Moreover, on rat DOR (C6-DOR) [6], the “EC50 DOR” value is “dns^d” and the “% stimulation DOR” value was “dns^d”.
In the case of `Cc1cc(O)cc(C)c1C[C@H](N)C(=O)N[C@@H]1CCNc2ccc(Cc3ccc(O)cc3)cc21` [Compound 4f], the results for the inhibition constant (Ki) at human KOR (CHO-KOR) [1], at rat MOR (C6-MOR) [2] and at rat DOR (C6-DOR) [3] were 420 nM, 1.7 nM and 130 nM, respectively. Also, the “EC50 MOR” value at rat MOR (C6-MOR) [4] ([35S]-GTPγS binding, mean (SEM), dns: does not stimulate) is “dns”. In addition, the “% stimulation MOR” value on rat MOR (C6-MOR) [4] (dns: does not stimulate) was “no stimulation of GTP binding and dns”. The “EC50 KOR” value at human KOR (CHO-KOR) [5] was “dns^d”. For the same compound, on human KOR (CHO-KOR) [5], the “% stimulation KOR” value is “displayed no agonist effect; also recorded: dns^d”. At rat DOR (C6-DOR) [6], the “EC50 DOR” value was “dns^d”. For the same compound, the “% stimulation DOR” value at rat DOR (C6-DOR) [6] is “did not stimulate GTPγS binding; also recorded: dns^d”.
`COc1cccc2c1CC(Cc1ccc3c(c1)[C@H](NC(=O)[C@@H](N)Cc1c(C)cc(O)cc1C)CCN3)C2` (stereo partly drawn) [Compound 8a] yielded a Ki on human KOR (CHO-KOR) [1] of 67 nM. Also, the affinity on rat DOR (C6-DOR) [3] corresponds to a Ki of 2.3 nM. In addition, at rat MOR (C6-MOR) [4], the midpoint of the response, the EC50, lay at 1.9 nM. Moreover, the “% stimulation MOR” value at rat MOR (C6-MOR) [4] (dns: does not stimulate) is 48 (2.9) %. At human KOR (CHO-KOR) [5], the “EC50 KOR” value is “dns^d” and the “% stimulation KOR” value was “low affinity KOR antagonists; also recorded: dns^d”. Besides, at rat DOR (C6-DOR) [6], the “EC50 DOR” value is on record as “dns^d” and the “% stimulation DOR” value is “dns^d”.
On to `COc1cccc(Cc2ccc3c(c2)[C@H](NC(=O)[C@@H](N)Cc2c(C)cc(O)cc2C)CCN3)c1` [Compound 4b], for which the Ki at human KOR (CHO-KOR) [1] is 27 nM; on rat MOR (C6-MOR) [2] it was 0.11 nM; on rat DOR (C6-DOR) [3] it was 5.4 nM. In addition, the EC50 on rat MOR (C6-MOR) [4] came out at 4.4 nM; on rat DOR (C6-DOR) [6], 230 nM. Besides, the Emax on rat MOR (C6-MOR) [4] came out at 99%. The “EC50 KOR” value on human KOR (CHO-KOR) [5] is reported as “dns^d”. For the same compound, the “% stimulation KOR” value at human KOR (CHO-KOR) [5] is listed as “displayed no agonist effect; also recorded: dns^d”. Further, on rat DOR (C6-DOR) [6], the “% stimulation DOR” value was 10 (2.6) %.
